Data taken from ChEMBL document CHEMBL5257157, “Biological evaluation of novel amidino substituted coumarin-benzazole hybrids as promising therapeutic agents” (RSC Med Chem, 2023).

What was measured:
[1] = tested on: Influenza A virus; test: Antiviral activity against influenza virus H1N1 infected in dog MDCK cells assessed as inhibition of virus-induced cytopathogenic effect incubated for 3 to 7 days by MTS assay; format: functional, organism-based
[2] = tested on: K562; test: Antiproliferative activity against human K562 cells assessed as inhibition of cell growth incubated for 72 hrs by CellTiter96 Aqueous One Solution cell proliferation assay; format: functional, cell-based; conditions: K562, 72 h
[3] = Antiproliferative activity against human DND41 cells assessed as inhibition of cell growth incubated for 72 hrs by CellTiter96 Aqueous One Solution cell proliferation assay; format: functional, cell-based; conditions: DND41, 72 h
[4] = tested on: HL-60; test: Antiproliferative activity against human HL-60 cells assessed as inhibition of cell growth incubated for 72 hrs by CellTiter96 Aqueous One Solution cell proliferation assay; format: functional, cell-based; conditions: HL-60, 72 h
[5] = tested on: Human coronavirus OC43; test: Antiviral activity against HCoV-OC43 infected in human HEL 299 cells assessed as inhibition of virus-induced cytopathogenic effect incubated for 3 to 7 days by MTS assay; format: functional, organism-based; conditions: Betacoronavirus 1, HEL 299
[6] = tested on: LN-229; test: Antiproliferative activity against human LN-229 cells assessed as inhibition of cell growth incubated for 72 hrs by CellTiter96 Aqueous One Solution cell proliferation assay; format: functional, cell-based; conditions: LN-229, 72 h
[7] = tested on: Human alphaherpesvirus 1; test: Antiviral activity against HSV-1 KOS infected in human HEL 299 cells assessed as inhibition of virus-induced cytopathogenic effect incubated for 3 to 7 days by MTS assay; format: functional, organism-based; conditions: Human alphaherpesvirus 1, KOS
[8] = Antioxidant activity assessed as reduction of Fe3+ complex to Fe2+ analogue by measuring mmolFe2+/mmolc by FRAP assay; format: functional
Summary of the method: (§1)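 Pure compounds tested in three colorimetric antioxidant assays, each run alongside the reference BHT. […] ABTS: direct reaction with ABTS•+ radical cation, reported as IC50. DPPH: scavenging of the stable DPPH radical by proton or electron donation, reported as IC50. FRAP: reducing power, expressed as mmolFe2+/mmolC.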

[9] = Cytotoxicity against human HEL 299 cells assessed as inhibition of cell growth incubated for 72 hrs by CellTiter96 Aqueous One Solution cell proliferation assay; format: toxicity, cell-based
[10] = tested on: Z-138; test: Antiproliferative activity against human Z138 cells assessed as inhibition of cell growth incubated for 72 hrs by CellTiter96 Aqueous One Solution cell proliferation assay; format: functional, cell-based; conditions: Z-138, 72 h
[11] = tested on: Influenza B virus; test: Antiviral activity against influenza B virus infected in dog MDCK cells assessed as inhibition of virus-induced cytopathogenic effect incubated for 3 to 7 days by MTS assay; format: functional, organism-based
[12] = tested on: Huh-7; test: Cytotoxicity against human Huh-7 cells assessed as inhibition of cell growth incubated for 72 hrs by CellTiter96 Aqueous One Solution cell proliferation assay; format: functional
[13] = tested on: Yellow fever virus; test: Antiviral activity against Yellow fever virus 17D infected in human Huh-7 cells assessed as inhibition of virus-induced cytopathogenic effect incubated for 3 to 7 days by MTS assay; format: functional, organism-based
[14] = tested on: Respiratory syncytial virus; test: Antiviral activity against RSV infected in human HEL 299 cells assessed as inhibition of virus-induced cytopathogenic effect incubated for 3 to 7 days by MTS assay; format: functional, organism-based
[15] = tested on: NCI-H460; test: Antiproliferative activity against human NCI-H460 cells assessed as inhibition of cell growth incubated for 72 hrs by CellTiter96 Aqueous One Solution cell proliferation assay; format: functional, cell-based; conditions: NCI-H460, 72 h
[16] = tested on: Human coronavirus 229E; test: Antiviral activity against HCoV-229E infected in human HEL 299 cells assessed as inhibition of virus-induced cytopathogenic effect incubated for 3 to 7 days by MTS assay; format: functional, organism-based
[17] = Antiviral activity against HCoV-NL63 infected in human Huh-7 cells assessed as inhibition of virus-induced cytopathogenic effect incubated for 3 to 7 days by MTS assay; format: functional, cell-based; conditions: Human coronavirus NL63, Huh-7
[18] = Cytotoxicity against dog MDCK cells assessed as inhibition of cell growth incubated for 72 hrs by CellTiter96 Aqueous One Solution cell proliferation assay; format: toxicity, cell-based, Canis lupus familiaris
[19] = Antioxidant activity assessed as DPPH radical scavenging activity incubated for 5 mins by absorbance based microplate reader analysis; format: functional; summary of the method: as §1
[20] = Antioxidant activity assessed as ABTS radical scavenging activity incubated for 5 mins by absorbance based microplate reader analysis; format: functional; summary of the method: as §1
[21] = tested on: Influenza A virus; test: Antiviral activity against influenza virus H3N2 infected in dog MDCK cells assessed as inhibition of virus-induced cytopathogenic effect incubated for 3 to 7 days by MTS assay; format: functional, organism-based
[22] = tested on: Zika virus; test: Antiviral activity against Zika virus Mr776 infected in human Huh-7 cells assessed as inhibition of virus-induced cytopathogenic effect incubated for 3 to 7 days by MTS assay; format: functional, organism-based; conditions: Mr776, Huh-7
[23] = tested on: CAPAN-1; test: Antiproliferative activity against human CAPAN-1 cells assessed as inhibition of cell growth incubated for 72 hrs by CellTiter96 Aqueous One Solution cell proliferation assay; format: functional, cell-based; conditions: CAPAN-1, 72 h
[24] = tested on: Sindbis virus; test: Antiviral activity against Sindbis virus infected in human Huh-7 cells assessed as inhibition of virus-induced cytopathogenic effect incubated for 3 to 7 days by MTS assay; format: functional, organism-based

| Compound | EC50 [1] [µM] | IC50 [2] [µM] | IC50 [3] [µM] | IC50 [4] [µM] | EC50 [5] [µM] | IC50 [6] [µM] | EC50 [7] [µM] | CC50 at 72 h [9] [µM] | IC50 [10] [µM] | EC50 [11] [µM] | CC50 [12] [µM] | EC50 [13] [µM] | EC50 [14] [µM] | IC50 [15] [µM] | EC50 [16] [µM] | EC50 [17] [µM] | CC50 at 72 h [18] [µM] | IC50 [20] [µM] | EC50 [21] [µM] | EC50 [22] [µM] | other results |
| --- | --- | --- | --- | --- | --- | --- | --- | --- | --- | --- | --- | --- | --- | --- | --- | --- | --- | --- | --- | --- | --- |
| O=c1oc2ccccc2c(Cl)c1-c1nc2cc(C3=NCCCN3)ccc2[nH]1 | > 100 | > 100 | 19.1 | 53.5 | > 100 | > 100 | > 100 | 87.4 | 44.5 | > 100 | 61.7 | > 100 | > 100 | > 100 | > 100 | > 100 | 81.7 | 290 | > 100 | > 100 | Activity [8]: 38.3 mmol/mmol; IC50 [19]: 70 µM; IC50 [23]: 69.2 µM; EC50 [24]: > 100 µM |
| Cc1ccc2oc(=O)c(-c3nc4cc(C5=NCCN5)ccc4[nH]3)c(Cl)c2c1 | > 100 | 9.9 | 5.8 | 21.5 | > 100 | 9.1 | > 100 | 77 | 6.4 | > 100 | < 0.8 | > 100 | > 100 | 31.7 | > 100 | > 100 | 10 | 350 | > 100 | > 100 | Activity [8]: 47.1 mmol/mmol; IC50 [19]: 190 µM; IC50 [23]: 10.2 µM; EC50 [24]: > 100 µM |
| O=c1oc2ccc(Br)cc2c(Cl)c1-c1nc2cc(C3=NCCCN3)ccc2[nH]1 | 43.8 | 59.5 | 49.2 | > 100 | 78 | > 100 | > 100 | > 100 | 52.1 | 9 | > 100 | 11.2 | 73.5 | > 100 | > 100 | > 100 | > 100 | 360 | 51 | 9.4 | Activity [8]: 95.1 mmol/mmol; IC50 [19]: 110 µM; IC50 [23]: 54.2 µM; EC50 [24]: 59 µM |
| CC(=O)N[C@H]1[C@H]([C@H](O)[C@H](O)CO)OC(C(=O)O)=C[C@@H]1NC(=N)N [ZANAMIVIR] | 0.1 |  |  |  |  |  |  |  |  | 0.05 |  |  |  |  |  |  | > 100 |  | 16.8 |  |  |
| Cc1cc(C(C)(C)C)c(O)c(C(C)(C)C)c1 [BUTYLATED HYDROXYTOLUENE] |  |  |  |  |  |  |  |  |  |  |  |  |  |  |  |  |  | 180 |  |  | IC50 [19]: 25 µM |
| O=c1[nH]c(=O)n([C@H]2C[C@H](O)[C@@H](CO)O2)cc1/C=C/Br [BRIVUDINE] |  |  |  |  |  |  | 0.05 | > 100 |  |  |  |  |  |  |  |  |  |  |  |  |  |
| O=c1oc2ccccc2c(Cl)c1-c1nc2cc(C3=NCCN3)ccc2[nH]1 | > 100 | > 100 | 36.5 | 55.7 | > 100 | > 100 | > 100 | 99.5 | 50.5 | > 100 | 85 | > 100 | > 100 | > 100 | > 100 | > 100 | 92.1 | 370 | > 100 | > 100 | Activity [8]: 35.1 mmol/mmol; IC50 [19]: 440 µM; IC50 [23]: 99.3 µM; EC50 [24]: > 100 µM |
| CCN(CC)c1ccc2cc(-c3nc4ccc(C5=NCCN5)cc4s3)c(=O)oc2c1 | > 100 | 65.5 | 10.2 | > 100 | 69.7 | > 100 | 47.9 | > 100 | 11.3 | > 100 | 54.2 | > 100 | > 100 | > 100 | > 100 | > 100 | 64.2 | 2190 | > 100 | > 100 | Activity [8]: 2.84 mmol/mmol; IC50 [23]: 80.6 µM; EC50 [24]: > 100 µM |
| COc1cc([C@@H]2c3cc4c(cc3[C@@H](O[C@@H]3O[C@@H]5CO[C@@H](C)O[C@H]5[C@H](O)[C@H]3O)[C@H]3COC(=O)[C@H]23)OCO4)cc(OC)c1O [ETOPOSIDE] |  | 1.77 | 2.8 | 0.42 |  | 0.43 |  |  | 0.85 |  |  |  |  | 3.65 |  |  |  |  |  |  | IC50 [23]: 1.45 µM |
| NC(=O)c1ncn([C@@H]2O[C@H](CO)[C@@H](O)[C@H]2O)n1 [RIBAVIRIN] | 10.5 |  |  |  |  |  |  | > 250 |  | 2.8 | 8.9 | > 250 | 10.8 |  | 82.6 | > 250 | 67 |  | 4 | > 250 |  |
| CC(N)C12CC3CC(CC(C3)C1)C2 (stereo not drawn) [RIMANTADINE] | 5 |  |  |  |  |  |  |  |  | > 100 |  |  |  |  |  |  | > 100 |  | 0.05 |  |  |
| CCC(CC)COC(=O)[C@H](C)N[P@](=O)(OC[C@H]1O[C@@](C#N)(c2ccc3c(N)ncnn23)[C@H](O)[C@@H]1O)Oc1ccccc1 [REMDESIVIR] |  |  |  |  | 0.06 |  |  | > 10 |  |  | > 10 | 6.2 | 0.03 |  | 0.06 | 0.03 |  |  |  | 0.7 | EC50 [24]: > 10 µM |
